Values after ≈ are worked out from the molar mass of the structure shown.
Key:
[1] = Cardiotoxicity against human induced pluripotent stem cell-derived cardiomyocytes assessed as free drug concentration causing inhibition of spontaneous rhythm after 5 to 60 mins by Fluo-4 dye based fluorescence assay; format: toxicity; conditions: cardiac muscle cell
Method in brief: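 Spontaneous beating rhythm of human iPSC-derived cardiomyocytes monitored. Reported value is the lowest active concentration, free or total. Free/total conversion corrected for 20% serum in the test solution.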

[2] = Clearance in Wistar rat at 10 mg/kg, iv by LC-MS/MS analysis; format: ADME, organism-based; conditions: in vivo
Method in brief: (§1)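 Rats dosed iv at 10 mg/kg or 1 mg/kg. Dose-normalized AUC (μg·h/(mL·dose)) and its unbound counterpart derived via fraction unbound. Clearance, unbound clearance, Vdss and half-life also derived.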

hERG (KCNH2) [3] = target: T1, hERG (KCNH2) (Homo sapiens, UniProt Q12809); assay: Inhibition of human ERG assessed as reduction of K+ current at 30 uM
Method in brief: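 hERG K+ channel current reduction measured at 30 μM compound concentration.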

[4] = Inhibition of wild-type Escherichia coli DNA topoisomerase-4 mediated supercoiled pBR322 DNA relaxation by ethidium bromide based agarose gel electrophoresis
Klebsiella pneumoniae = assay: Antibacterial activity against Klebsiella pneumoniae by CLSI broth microdilution method; format: functional
Cavia porcellus [5] = assay: Cardiotoxicity in Dunkin-Hartley guinea pig assessed as free plasma concentration causing effect on heart rate administered as iv at 3 mg/kg for first 20 mins of infusion followed by 10 mg/kg for second 20 mins of infusion followed by 30 mg/kg for third 20 mins of infusion by LC-MS/MS analysis; format: toxicity, organism-based; conditions: in vivo
Method in brief: (§2)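 Anesthetized guinea pigs received 3, 10 and 30 mg/kg iv over three consecutive 20 min periods. MAP, HR and ECG intervals (PR, QRS, RR, QT) recorded continuously. Blood drawn at the end of each period for drug levels. Value is the lowest plasma concentration differing from vehicle-treated animals. Free level uses unbound fraction from rapid equilibrium dialysis of guinea pig plasma.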

Streptococcus pyogenes = assay: Antibacterial activity against Streptococcus pyogenes by CLSI broth microdilution method; format: functional
Rattus norvegicus [6] = assay: Unbound clearance in Wistar rat at 10 mg/kg, iv by LC-MS/MS analysis; format: ADME, organism-based; conditions: in vivo
Method in brief: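 Rats received a single intravenous dose of 10 or 1 mg/kg depending on the compound. Clearance, unbound clearance, Vdss, terminal half-life and dose-normalized AUC were derived from plasma exposure, with unbound fraction (fu) reported for this species.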

[7] = Terminal half-life in Wistar rat at 10 mg/kg, iv by LC-MS/MS analysis; format: ADME, organism-based; conditions: in vivo, read-out: beta t1/2 (converted); method in brief: as §1
[8] = Inhibition of wild-type Pseudomonas aeruginosa DNA topoisomerase-4 mediated supercoiled pBR322 DNA relaxation by ethidium bromide based agarose gel electrophoresis
Acinetobacter baumannii = assay: Antibacterial activity against fluoroquinolone-resistant Acinetobacter baumannii T6474 by CLSI broth microdilution method; format: functional
[9] = Volume of distribution at steady state in dog at 1 mg/kg, iv by LC-MS/MS analysis; format: ADME, organism-based, Canis lupus familiaris; conditions: in vivo, read-out: Vdss
Method in brief: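 Dogs received a single intravenous dose of 1 mg/kg. Clearance, Vdss, terminal half-life and dose-normalized AUC were calculated from plasma concentration data.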

[10] = Fraction unbound in Dunkin-Hartley guinea pig plasma administered as iv at 3 mg/kg for first 20 mins of infusion followed by 10 mg/kg for second 20 mins of infusion followed by 30 mg/kg for third 20 mins of infusion by rapid equilibrium dialysis; format: ADME, organism-based, Cavia porcellus
Streptococcus pneumoniae = assay: Antibacterial activity against Streptococcus pneumoniae by CLSI broth microdilution method; format: functional
[11] = Inhibition of wild-type Escherichia coli DNA gyrase supercoiling activity using relaxed pBR322 DNA as substrate by ethidium bromide based agarose gel electrophoresis
Pseudomonas aeruginosa [12] = assay: Antibacterial activity against Pseudomonas aeruginosa ATCC 27853 by CLSI broth microdilution method; format: functional
Staphylococcus aureus [13] = assay: Antibacterial activity against Staphylococcus aureus by CLSI broth microdilution method; format: functional
[14] = Inhibition of wild-type Acinetobacter baumannii DNA gyrase supercoiling activity using relaxed pBR322 DNA as substrate by ethidium bromide based agarose gel electrophoresis
Cavia porcellus [15] = assay: Cardiotoxicity in Dunkin-Hartley guinea pig assessed as free plasma concentration causing effect on PR interval administered as iv at 3 mg/kg for first 20 mins of infusion followed by 10 mg/kg for second 20 mins of infusion followed by 30 mg/kg for third 20 mins of infusion by LC-MS/MS analysis; format: toxicity, organism-based; conditions: in vivo; method in brief: as §2
[16] = Half-life in dog at 1 mg/kg, iv by LC-MS/MS analysis; format: ADME, organism-based, Canis lupus familiaris; conditions: in vivo
Method in brief: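 Dogs given 1 mg/kg iv. Clearance (mL/min/kg) and half-life (h) derived from plasma profiles.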

Pseudomonas aeruginosa [17] = assay: Antibacterial activity against fluoroquinolone/carbapenem-resistant Pseudomonas aeruginosa by CLSI broth microdilution method; format: functional
Canis familiaris = assay: Dose normalized AUC in dog at 1 mg/kg, iv by LC-MS/MS analysis; format: ADME, organism-based, Canis lupus familiaris; conditions: in vivo
[18] = Lipophilicity, log D of the compound at pH 7.4; format: physicochemical; conditions: buffer
Rattus norvegicus [19] = assay: Dose normalized AUC in Wistar rat at 10 mg/kg, iv by LC-MS/MS analysis; format: ADME, organism-based; conditions: in vivo; method in brief: as §1
hERG (KCNH2) [20] = target: T1, hERG (KCNH2); assay: (§3) Inhibition of human ERG assessed as reduction of K+ current; conditions: human
[21] = target: Voltage-gated inwardly rectifying potassium channel KCNH2 (Homo sapiens, UniProt Q12809); assay: as §3
Citrobacter freundii = assay: Antibacterial activity against Citrobacter freundii by CLSI broth microdilution method; format: functional
Serratia marcescens = assay: Antibacterial activity against Serratia marcescens by CLSI broth microdilution method; format: functional
Escherichia coli [22] = assay: Antibacterial activity against Escherichia coli by CLSI broth microdilution method; format: functional
[23] = Inhibition of wild-type Pseudomonas aeruginosa DNA gyrase supercoiling activity using relaxed pBR322 DNA as substrate by ethidium bromide based agarose gel electrophoresis
Escherichia coli [24] = assay: Antibacterial activity against wild-type Escherichia coli ATCC 25922 by CLSI broth microdilution method; format: functional
[25] = Inhibition of wild-type Acinetobacter baumannii DNA topoisomerase-4 mediated supercoiled pBR322 DNA relaxation by ethidium bromide based agarose gel electrophoresis
Streptococcus agalactiae = assay: Antibacterial activity against Streptococcus agalactiae by CLSI broth microdilution method; format: functional
Enterobacter cloacae = assay: Antibacterial activity against fluoroquinolone/carbapenem-resistant Enterobacter cloacae by CLSI broth microdilution method; format: functional
Cavia porcellus [26] = assay: Cardiotoxicity in Dunkin-Hartley guinea pig assessed as free plasma concentration causing effect on QT interval administered as iv at 3 mg/kg for first 20 mins of infusion followed by 10 mg/kg for second 20 mins of infusion followed by 30 mg/kg for third 20 mins of infusion by LC-MS/MS analysis; format: toxicity, organism-based; conditions: in vivo; method in brief: as §2
[27] = Fraction unbound in Wistar rat plasma at 10 mg/kg, iv by rapid equilibrium dialysis; format: ADME, organism-based; method in brief: as §1
Staphylococcus aureus [28] = assay: Antibacterial activity against Staphylococcus aureus ATCC 29213 by CLSI broth microdilution method; format: functional
Rattus norvegicus [29] = assay: Dose normalized unbound AUC in Wistar rat at 10 mg/kg, iv by LC-MS/MS analysis; format: ADME, organism-based; conditions: in vivo; method in brief: as §1
Enterococcus faecium = assay: Antibacterial activity against multi-drug resistant Enterococcus faecium by CLSI broth microdilution method; format: functional

T1 sequence (Q12809 whole entry): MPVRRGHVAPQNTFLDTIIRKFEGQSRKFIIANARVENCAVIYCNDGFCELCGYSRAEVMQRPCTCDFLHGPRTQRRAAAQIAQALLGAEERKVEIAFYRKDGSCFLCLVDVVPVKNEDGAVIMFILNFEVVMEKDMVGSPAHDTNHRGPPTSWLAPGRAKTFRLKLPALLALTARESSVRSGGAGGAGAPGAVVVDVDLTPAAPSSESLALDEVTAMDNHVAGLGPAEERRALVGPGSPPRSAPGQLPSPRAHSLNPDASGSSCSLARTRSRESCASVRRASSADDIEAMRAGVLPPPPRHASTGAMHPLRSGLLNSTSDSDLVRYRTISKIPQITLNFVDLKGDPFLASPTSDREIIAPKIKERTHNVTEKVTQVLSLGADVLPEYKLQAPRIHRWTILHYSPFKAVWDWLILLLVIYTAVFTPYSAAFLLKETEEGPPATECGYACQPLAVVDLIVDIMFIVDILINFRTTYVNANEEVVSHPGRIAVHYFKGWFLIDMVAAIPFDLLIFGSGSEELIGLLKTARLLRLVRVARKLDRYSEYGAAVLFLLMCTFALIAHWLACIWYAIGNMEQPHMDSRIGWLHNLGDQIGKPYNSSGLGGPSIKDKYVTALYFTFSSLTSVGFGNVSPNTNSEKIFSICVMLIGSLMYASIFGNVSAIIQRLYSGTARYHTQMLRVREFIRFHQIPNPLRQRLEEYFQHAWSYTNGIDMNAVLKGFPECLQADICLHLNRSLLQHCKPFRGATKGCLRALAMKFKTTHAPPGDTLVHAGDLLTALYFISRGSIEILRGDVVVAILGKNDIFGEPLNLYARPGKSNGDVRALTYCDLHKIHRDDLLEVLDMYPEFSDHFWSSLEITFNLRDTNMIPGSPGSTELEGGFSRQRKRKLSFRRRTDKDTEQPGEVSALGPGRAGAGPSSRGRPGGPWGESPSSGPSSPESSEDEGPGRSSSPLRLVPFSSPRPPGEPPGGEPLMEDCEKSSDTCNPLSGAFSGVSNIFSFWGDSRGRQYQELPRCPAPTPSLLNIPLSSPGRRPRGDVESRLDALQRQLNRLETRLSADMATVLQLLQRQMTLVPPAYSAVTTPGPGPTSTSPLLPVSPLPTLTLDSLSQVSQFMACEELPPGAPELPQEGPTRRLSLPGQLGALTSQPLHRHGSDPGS
Sequence of Voltage-gated inwardly rectifying potassium channel KCNH2 (Q12809 whole entry): as above

Row | Structure (SMILES) | Drug uptake(free) [1] [µM] | clearance [2] [mL/min/kg] | inhibition at 30 µM (hERG (KCNH2) [3]) [%] | IC50 [4] [nM] | MIC (Klebsiella pneumoniae) [µg/mL] | Cp(f) (Cavia porcellus [5]) [nM] | MIC (Streptococcus pyogenes) [µg/mL] | CL free (Rattus norvegicus [6]) [mL/min/kg] | half-life [7] [h] | IC50 [8] [nM] | MIC (Acinetobacter baumannii) [µg/mL] | Vd [9] [L/kg] | fraction unbound at 20 min [10] | MIC (Streptococcus pneumoniae) [µg/mL] | IC50 [11] [nM] | MIC (Pseudomonas aeruginosa [12]) [µg/mL] | MIC (Staphylococcus aureus [13]) [µg/mL] | IC50 [14] [nM] | Cp(f) (Cavia porcellus [15]) [nM] | half-life [16] [h] | also measured
1 | COc1ccc2ccc(=O)n(C[C@H](N)[C@@H]3CC[C@@H](NCc4ccc5c(n4)NC(=O)CO5)CO3)c2n1 | 0.27 to 0.81 | 110 | 37 | 30 | 8 to 16 (≈ 16.6 to 33.3 µM) | 11000 | ≤ 0.03 | 144 | 9.1 | 30 | 1 (≈ 2.08 µM) | 2.5 | 0.54 | 0.25 to 8 (≈ 0.52 to 16.6 µM) | 125 | 1 (≈ 2.08 µM) | 0.25 to 2 (≈ 0.52 to 4.16 µM) | 125 | 2700 | 1.3 | MIC (Pseudomonas aeruginosa [17]): 1 to 2 µg/mL (≈ 2.08 to 4.16 µM); AUC/dose (Canis familiaris): 376 ng·h/mL; logD [18]: 0.3; AUC/dose (Rattus norvegicus [19]): 145 µg·h/mL; IC20 (hERG (KCNH2) [20]): 13000 nM; IC50 [21]: 52000 nM; MIC (Citrobacter freundii): 1 µg/mL (≈ 2.08 µM); MIC (Serratia marcescens): 8 to 16 µg/mL (≈ 16.6 to 33.3 µM); MIC (Escherichia coli [22]): 0.5 to 2 µg/mL (≈ 1.04 to 4.16 µM); IC50 [23]: 125 nM; MIC (Escherichia coli [24]): 0.25 µg/mL (≈ 0.52 µM); IC50 [25]: 125 nM; MIC (Streptococcus agalactiae): 4 µg/mL (≈ 8.32 µM); MIC (Enterobacter cloacae): 2 to 16 µg/mL (≈ 4.16 to 33.3 µM); Cp(f) (Cavia porcellus [26]): 2700 nM; fraction unbound [27]: 0.236; MIC (Staphylococcus aureus [28]): 0.25 µg/mL (≈ 0.52 µM); fAUC/dose (Rattus norvegicus [29]): 34 µg·h/mL; MIC (Enterococcus faecium): 1 to 16 µg/mL (≈ 2.08 to 33.3 µM)
2 | COc1ccc2ncc(F)c(C[C@H](N)[C@@H]3CC[C@@H](NCc4ccc5c(n4)NC(=O)CO5)CO3)c2n1 | 0.28 | 86 | 86 | 30 | 1 to 4 (≈ 2.07 to 8.29 µM) | 530 | ≤ 0.03 | 573 | 8.8 | 30 | 0.125 (≈ 0.259 µM) | 61 | 0.33 | 0.125 to 2 (≈ 0.259 to 4.14 µM) | 125 | 1 (≈ 2.07 µM) | 0.125 to 0.5 (≈ 0.259 to 1.04 µM) | 125 | 1800 | 2.9 | MIC (Pseudomonas aeruginosa [17]): 1 to 2 µg/mL (≈ 2.07 to 4.14 µM); AUC/dose (Canis familiaris): 34000 ng·h/mL; logD [18]: 0.9; AUC/dose (Rattus norvegicus [19]): 194 µg·h/mL; IC20 (hERG (KCNH2) [20]): 1200 nM; IC50 [21]: 5000 nM; MIC (Citrobacter freundii): 0.25 µg/mL (≈ 0.518 µM); MIC (Serratia marcescens): 1 to 8 µg/mL (≈ 2.07 to 16.6 µM); MIC (Escherichia coli [22]): 0.125 to 0.5 µg/mL (≈ 0.259 to 1.04 µM); IC50 [23]: 30 nM; MIC (Escherichia coli [24]): 0.125 µg/mL (≈ 0.259 µM); IC50 [25]: 125 nM; MIC (Streptococcus agalactiae): 2 µg/mL (≈ 4.14 µM); MIC (Enterobacter cloacae): 0.25 to 4 µg/mL (≈ 0.518 to 8.29 µM); Cp(f) (Cavia porcellus [26]): 530 nM; fraction unbound [27]: 0.15; MIC (Staphylococcus aureus [28]): 0.03 µg/mL (≈ 0.0622 µM); fAUC/dose (Rattus norvegicus [29]): 29 µg·h/mL; MIC (Enterococcus faecium): 0.063 to 0.5 µg/mL (≈ 0.131 to 1.04 µM)
